ChEMBL document CHEMBL3272251, “Synthesis of 5-substituted uracil derivatives” (1976)

Columns and labels:
Format in all cases: functional
[1] = system: Escherichia coli; assay: Antibacterial activity against Escherichia coli B assessed as bacterial growth at 0.1 mM after 20 hrs by turbidometry relative to control
Method in brief: (§1)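 Tested at 1 × 10^-4 M in broth culture, a lower level chosen for limited solubility. Each inhibitor solution received a 2% inoculum of E. coli B or Staph. aureus stock culture. Incubated 20 hr at 37°C, then growth read as turbidity at 500 nm against untreated controls.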

[2] = system: Staphylococcus aureus; assay: Antibacterial activity against Staphylococcus aureus assessed as bacterial growth at 0.1 mM after 20 hrs by turbidometry relative to control; method in brief: as §1
[3] = system: Escherichia coli; assay: Antibacterial activity against Escherichia coli B assessed as bacterial growth at 1 mM after 20 hrs by turbidometry relative to control
Method in brief: (§2)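 Broth culture of E. coli B or Staph. aureus at inhibitor concentration 1 × 10^-3 M. Inoculum was 2% of stock culture added to each inhibitor solution. After 20 hr incubation at 37°C, turbidity was read at 500 nm and compared with controls.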

[4] = system: Staphylococcus aureus; assay: Antibacterial activity against Staphylococcus aureus assessed as bacterial growth at 1 mM after 20 hrs by turbidometry relative to control; method in brief: as §2

| Structure (SMILES) | Activity [1] | Activity [2] | Activity [3] | Activity [4] |
| --- | --- | --- | --- | --- |
| O=C(O)/C=C/c1c[nH]c(=O)[nH]c1=O | 90% | 90% |  |  |
| O=C(CO)c1c[nH]c(=O)[nH]c1=O |  |  | 90% | 90% |
| C[N+](C)(C)CC(=O)c1c[nH]c(=O)[nH]c1=O.[Br-] |  |  | 90% | 90% |
| Nc1nc(-c2c[nH]c(=O)[nH]c2=O)cs1 |  |  | 90% | 90% |
| O=c1[nH]cc(-c2c[nH]cn2)c(=O)[nH]1 | 90% | 90% |  |  |
| O=c1[nH]cc(-c2ncc[nH]2)c(=O)[nH]1 | 90% | 90% |  |  |
